Screening data from PubChem.
Compounds with a hit are over-represented: about 1.8% of the library has one in this group of screens.
Rev-RRE block = inhibitors of HIV-1 Rev-RRE RNA interaction; P05866; inhibition, % at 8 µM; Rev peptide-RRE RNA binding, FRET; 97,000 compounds, 0.79% hits; AID 704;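 active = inhibition above the screen-wide mean plus 3 SD, cut at about 35% in these data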;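 note: 0% = median DMSO wells and 100% = median Neomycin B control wells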
Target sequence (P05866 whole entry, looked up): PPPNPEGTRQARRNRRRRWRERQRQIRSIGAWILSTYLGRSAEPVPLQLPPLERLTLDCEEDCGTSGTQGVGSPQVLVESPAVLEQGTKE
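assay system = Cy5-tagged RRE RNA duplex with fluorescein-tagged Rev peptide | incubation = 5 + 15 min at 25 °C | also added = labelled Rev peptide | measure = % inhibition of FRET ratio versus controls | benchmarks = DMSO wells as 0% and neomycin B wells as 100% inhibition | measured by = FRET fluorescence readout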
PTPN22 act = activators of human LYP (PTPN22) phosphatase | 96,000 compounds, 0.11% hits | Q9Y2R2 | activation, % at 2 µM | recombinant LYP, DiFMUP fluorescence; 0 = plate median, 100 = signal doubled;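 active = activation at 2 µM above a set limit, the mean plus 5 SD, cut at about 37% in these data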
PTK2B oligo ant = Pyk2 (human) oligomerization antagonism; Q14289; Q293 cells, Pyk2 FERM NanoBiT luminescence; active compounds read low; z-score (the deposit names both 25 µM and 10 µM); 99,000 compounds, 0.83% hits;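 active = Z-score of -3 or lower, scaled per plate to the spread of control and sample wells; inactive = z-score above -3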;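 note: negative z-score means lost luminescence so less FERM oligomerization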
PTPN22 inh 2 = blocks human PTPN22 phosphatase activity. Q9Y2R2. recombinant LYP catalytic domain, DiFMUP fluorescence. inhibition, % at 2 µM. 96,000 compounds, 0.21% hits;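 active = inhibition at 2 µM at or above a set limit, the screen mean plus 3 SD, cut at about 24% in these data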;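 note: 0% = DMSO with enzyme and 100% = enzyme fully blocked by orthovanadate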
Active calls of the source: *; . = not tested or not shown; [ ] = remark or other dose.

SMILES | Rev-RRE block | PTPN22 act | PTK2B oligo ant | PTPN22 inh 2
Cc1cc(C)n2c(SCC(=O)N3CCN(S(=O)(=O)c4ccc(Cl)cc4)CC3)nnc2n1 | 7.6 | -25.9 | -0.03 | 24.0*
Cc1ccccc1C1C(C#N)=C2N=C(N)c3c(sc4c3CCCCC4)N2C2=C1C(=O)CCC2 (configuration not stated) | 66.3* | -7.0 | -0.82 | 9.0
CCc1ccc(NS(=O)(=O)c2ccc(OC)c(C)c2)cc1 | 24.4 | -0.2 | -3.34* | -2.3
O=C(Nc1ccc(Oc2ccccc2)cc1)C1CCN(c2c3c(nc4ncnn24)CCC3)CC1 | -4.4 | -0.1 | -3.29* | 2.1
COc1ccc2c(C)cc(SCC(=O)Nc3c(C)n(C)n(-c4ccccc4)c3=O)nc2c1 | 4.4 | -46.0 | 0.33 | 47.1*
COC(=O)C1=C(C)N(C)C(C)=C(C(=O)OC)C1c1ccncc1 | 1.2 | 9.5 | 0.32 | -10.8
CCCN1C=CC(=C/C=C(\C#N)C(=O)OCC)C=C1 | 136.1*[fluorescence artefact?] | -11.4 | . | 11.3
CN1CCc2nc(NC(=O)c3cccc(OC(F)F)c3)sc2C1 | 64.7* | -1.6 | 1.73 | 3.9
COc1cc(Br)c(C(C)NC(=O)c2cccc(Br)c2)cc1OC (configuration not stated) | 8.2 | -9.0 | -3.22* | 12.7
CC(C)OC(=O)CSc1nnc(-c2ccccc2)n1N | 2.5 | -0.2 | 0.63 | 3.6
COc1ccc(C)cc1NC(=O)C(=O)NNC(=O)c1ccco1 | -0.4 | . | 0.33 | .
CC1Cc2cc(-c3csc(NC(=O)Cc4cccs4)n3)ccc2N1S(C)(=O)=O (configuration not stated) | 3.0 | -1.7 | -3.12* | 1.1
CC(=O)c1c(C(C)=O)c(C)n(-c2ccc(N)c(C)c2)c1C | 2.5 | 8.0 | -0.53 | -5.8
COc1ccc2c(c1)c(=O)oc1cc(OCC(=O)N3CCc4ccccc4C3)ccc12 | -15.8 | -17.8 | 1.77 | 15.7
Cc1nc2ccccc2n1CC(=O)N/N=C\C=C\c1ccccc1 | 7.1 | -5.1 | -0.03 | 6.5
Cc1ccc(S(=O)(=O)Nc2ccccc2-c2ccccc2NS(=O)(=O)c2ccc(C)cc2)cc1 | -0.6 | -12.7 | -2 | 16.0
Cc1ccccc1-n1c(SCc2c(C)noc2C)nnc1-c1c[nH]c2ccccc12 | 7.1 | 5.0 | -3.45* | -6.9
O=S(=O)(N/N=C\c1cn(-c2ccccc2)nc1-c1ccccc1)c1ccccc1 | 3.1 | 4.0 | -1.41 | -1.9
COC(=O)CNc1nc(-c2cccnc2)nc2ccccc12 | . | . | -1.77 | .
CCOc1cccc(C(=O)Nc2cccc(-c3nnc(-c4ccccc4)o3)c2)c1 | 2.7 | -8.4 | -3.63* | 6.1
COc1ccc(C2(C(=O)NCCCN3CCOCC3)CCOCC2)cc1 | 5.4 | 6.7 | 1.32 | -6.4
COCCN1C=C(C(=O)OC)C(c2ccc(OC)c(OC)c2)C(C(=O)OC)=C1 | 0.5 | 2.8 | -0.01 | -3.1
CC(C)(C)c1ccc(OCC(O)CSc2ncn[nH]2)cc1 (configuration not stated) | 0.3 | 7.6 | -0.96 | -7.7
CCC(=O)Nc1cccc(NC(=O)c2cccc([N+](=O)[O-])c2)c1 | 0.6 | -3.1 | 0.66 | 6.3
Cc1nc(-c2ccccc2O)n(-c2ccccc2)n1 | -0.4 | -2.0 | 1.12 | 2.9
SMILES | Rev-RRE block | PTPN22 act | PTK2B oligo ant | PTPN22 inh 2
CCn1nc(C(=O)OCC(=O)c2cc(C)n(Cc3cccs3)c2C)c2ccccc2c1=O | -0.9 | -19.3 | 0.09 | 24.2*
COC(=O)c1ccccc1COn1c(=O)c(C)[n+]([O-])c2ccccc21 | 1.5 | -4.7 | 0.31 | 4.9
CC1=CC(C)=Nc2ccccc2N1 | 47.5* | -2.7 | -0.61 | 4.7
CCOc1ccc(-n2c3nc4ccccc4nc3c3c(=O)n(Cc4ccco4)cnc32)cc1 | 3.0 | -16.0 | . | 12.4
N#Cc1cccc(NC(=O)CSc2ccc3c4c(cccc24)C(=O)c2ccccc2-3)c1 | 115.2*[fluorescence artefact?] | -8.7 | -1.08 | 11.2
Oc1ccc2ccccc2c1C=Nc1ccc(N2CCOCC2)cc1 | 71.8*[fluorescence artefact?] | -0.6 | . | 2.0
C=CCn1c(-c2cccn(Cc3ccc(Cl)cc3Cl)c2=O)n[nH]c1=S | 1.0 | -8.3 | 3.17 | 10.4
CC(C)(C)NC(=O)CSc1nc(O)cc(=O)n1-c1ccccc1F | 53.0* | -7.6 | -0.54 | 5.4
O=C(NC1CC2CCCC(C1)N2C(=O)Nc1ccccc1)c1ccncc1 (configuration not stated) | 3.0 | -5.4 | 0.25 | 7.7
C=CCNC(=O)c1ccccc1NC(=O)c1ccc(Cl)c(S(=O)(=O)Nc2ccccc2)c1 | 10.3 | 7.8 | -3.83* | -5.6
Cc1noc(C)c1CSc1nnc(-c2ccncc2)n1-c1cccc(Cl)c1C | . | . | -1.34 | .
O=C(c1cnccn1)N(Cc1cccs1)C1(C(=O)NC2CCCC2)CCCCC1 | . | . | 0.2 | .
C=CCn1c(SCC(=O)c2cc(C)n(C(C)COC)c2C)nc2sc(C)c(C)c2c1=O (configuration not stated) | 2.9 | -10.4 | -0.62 | 14.0
O=C(Nc1cccc(-c2cnc3ccccc3n2)c1)c1cccc(NC(=O)c2ccco2)c1 | 2.6 | 0.6 | -4.4* | 2.4
CCOC(=O)c1c(-c2cccs2)csc1NC(=O)CC(C)C | 12.6 | 17.3 | -1.86 | -14.9
CCOc1cc(/C=C(/C#N)C(=O)Nc2ccc(O)cc2)cc(Br)c1O | 117.4*[fluorescence artefact?] | -13.4 | -2.13 | 17.3
N#Cc1c2n(c3c(=O)n(Cc4ccc(Cl)cc4)cnc13)CCCC2 | 8.9 | -0.6 | -3.51* | 1.1
CN(C)c1nc(-c2ccccc2)c2cnn(Cc3ccccc3)c2n1 | 16.6 | 1.7 | -1.56 | -4.3
CCOC(=O)c1ccc(N2C(=O)c3n[nH]c(C)c3C2c2cccnc2)cc1 (configuration not stated) | 6.6 | 2.7 | -3.79* | -4.1
O=C1OC(c2ccc3c(c2)OCO3)N(C(=O)c2ccc(Cl)c(Cl)c2)c2ccccc21 (configuration not stated) | 10.7 | -1.6 | -3.25* | 0.0
CCOC(=O)c1ccc(Nc2nc(-c3cccnc3)nc3ccccc23)cc1 | 9.1 | -2.8 | -3.45* | 3.3
COc1cc2cc(CN(Cc3nnnn3Cc3ccco3)C3CCCCC3)c(=O)[nH]c2cc1OC | 45.1* | -7.6 | -0.06 | 7.3
COc1cc2c(cc1OC)CN(C(=O)c1ccccc1C(=O)O)CC2 | 4.6 | -2.5 | 0.25 | 1.1
Cc1cc(C)cc(NC(=S)NCc2cccn2C)c1 | -0.1 | -1.2 | 0.34 | 3.8
CS/C(=N\S(=O)(=O)c1cccs1)NC(=O)CSc1nc2ccccc2s1 | 4.3 | -7.8 | -0.24 | 7.7
CCCCCCN1C=CC(=C/C=C(\C#N)C(=O)OCC)C=C1 | 138.8*[fluorescence artefact?] | -5.6 | -1.68 | 2.3
